Data as given in ChEMBL document CHEMBL1135686, “Binding model for nonpeptide antagonists of alpha(v)beta(3) integrin” (J Med Chem, 2002).

Target: Integrin alpha-V/beta-3 (Homo sapiens, UniProt P05106+P06756)
Assay: Inhibition of Vitronectin receptor, integrin alphaV-beta3 expressed in HEK 293 cells
Format: cell-based, HEK293
Outline: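 Human recombinant αvβ3 was purified from HEK 293 cells overexpressing it, following a placental αvβ3 purification method, and captured on lyophilized wheat germ agglutinin SPA beads. Values are reported as IC50.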

Integrin alpha-V/beta-3, sequence (P05106 27-788 limits assumed): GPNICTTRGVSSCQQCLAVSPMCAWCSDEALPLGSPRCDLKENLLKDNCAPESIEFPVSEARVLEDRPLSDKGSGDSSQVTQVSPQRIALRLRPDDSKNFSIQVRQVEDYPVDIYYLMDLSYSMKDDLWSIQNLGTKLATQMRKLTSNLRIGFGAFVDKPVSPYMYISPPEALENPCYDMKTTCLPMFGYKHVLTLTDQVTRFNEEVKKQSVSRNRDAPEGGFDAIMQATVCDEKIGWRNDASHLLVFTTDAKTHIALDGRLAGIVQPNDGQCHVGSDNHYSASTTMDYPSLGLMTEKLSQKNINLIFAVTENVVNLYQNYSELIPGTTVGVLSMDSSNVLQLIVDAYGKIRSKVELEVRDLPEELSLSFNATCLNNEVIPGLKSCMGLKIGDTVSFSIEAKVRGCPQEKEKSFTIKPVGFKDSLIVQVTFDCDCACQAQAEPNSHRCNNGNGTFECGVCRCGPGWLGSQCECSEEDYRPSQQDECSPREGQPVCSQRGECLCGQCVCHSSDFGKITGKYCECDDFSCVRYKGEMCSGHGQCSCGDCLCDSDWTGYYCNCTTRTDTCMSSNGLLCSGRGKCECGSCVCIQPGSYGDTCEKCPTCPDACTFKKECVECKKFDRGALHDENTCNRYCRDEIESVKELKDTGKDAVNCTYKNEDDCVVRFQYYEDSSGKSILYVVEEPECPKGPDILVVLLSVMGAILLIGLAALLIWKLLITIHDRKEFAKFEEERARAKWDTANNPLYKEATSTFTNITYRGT
Integrin alpha-V/beta-3, sequence (P06756 31-889 limits assumed): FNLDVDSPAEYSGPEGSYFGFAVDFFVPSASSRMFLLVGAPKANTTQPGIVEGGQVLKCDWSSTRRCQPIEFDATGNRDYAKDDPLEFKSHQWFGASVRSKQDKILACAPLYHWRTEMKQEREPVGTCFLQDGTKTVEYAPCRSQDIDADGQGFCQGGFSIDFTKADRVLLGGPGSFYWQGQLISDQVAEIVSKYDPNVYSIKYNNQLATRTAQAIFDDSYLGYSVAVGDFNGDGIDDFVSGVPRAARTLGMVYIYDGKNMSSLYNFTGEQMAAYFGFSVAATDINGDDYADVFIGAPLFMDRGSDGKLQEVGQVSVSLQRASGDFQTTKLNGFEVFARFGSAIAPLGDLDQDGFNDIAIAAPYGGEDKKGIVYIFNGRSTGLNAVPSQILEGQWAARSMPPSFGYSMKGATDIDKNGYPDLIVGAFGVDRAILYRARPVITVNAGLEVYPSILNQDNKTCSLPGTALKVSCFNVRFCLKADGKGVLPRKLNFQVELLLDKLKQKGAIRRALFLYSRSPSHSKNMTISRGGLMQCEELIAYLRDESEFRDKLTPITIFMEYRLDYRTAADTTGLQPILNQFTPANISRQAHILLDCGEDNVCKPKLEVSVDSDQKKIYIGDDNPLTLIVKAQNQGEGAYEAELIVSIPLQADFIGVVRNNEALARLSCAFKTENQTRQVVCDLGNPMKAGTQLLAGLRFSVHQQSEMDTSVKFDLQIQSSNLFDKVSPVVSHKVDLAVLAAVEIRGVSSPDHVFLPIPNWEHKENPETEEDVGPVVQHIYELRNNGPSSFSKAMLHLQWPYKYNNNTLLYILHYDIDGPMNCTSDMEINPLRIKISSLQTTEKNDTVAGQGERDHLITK
Integrin alpha-V/beta-3, sequence (P06756 891-1048 limits assumed): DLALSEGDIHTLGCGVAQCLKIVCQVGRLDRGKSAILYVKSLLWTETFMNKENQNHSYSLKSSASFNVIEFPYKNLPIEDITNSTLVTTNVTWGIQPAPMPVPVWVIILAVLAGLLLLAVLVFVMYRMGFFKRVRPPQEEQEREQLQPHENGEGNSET

SMILES | IC50 [nM]
O=C(O)C[C@H](NC(=O)CN1CCC(CCc2ccc3c(n2)NCCC3)C1=O)c1cccnc1 (stereo not given in full) | 0.35
O=C(O)C[C@H](NC(=O)CNC(=O)CCCc1ccc2c(n1)NCCC2)c1cccnc1 | 8.8
O=C(O)C[C@H](NC(=O)CN1CCC(CCc2ccc3c(n2)NCCC3)C1=O)c1cnc2ccccc2c1 (stereo not given in full) | 0.04
O=C(NC[C@H](NS(=O)(=O)c1ccccc1)C(=O)O)c1ccc(OCCC2CCNCC2)cc1 | > 1000
CNc1cccc(CCOc2ccc3c(c2)CN(CC(F)(F)F)C(=O)[C@H](CC(=O)O)C3)n1 | 0.15
